Where “and” joins values, the source holds several entries; their conditions need not be identical. Identical values can stand only once.
Columns and labels:
[1] = Compound was evaluated in vivo for antitumor activity against colon adenocarcinoma 38 after injecting the compound intravenously for optimal dose; format: functional, Mus musculus
[2] = tested on: L1210; assay: Compound was evaluated in vivo for antitumor activity after intraperitoneal administration against L1210(935) for total dose at an optimal dose of 0.5 mg/kg/injection at 1,4,7,11day schedule.; format: functional, Mus musculus
Procedure, shortened: (§1)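 L1210 leukemia, maintained in DBA/2 mice, was given ip as 10⁵ cells on day 0 to F1 hybrid or strain-of-origin mice over 18 g, in groups of 8. Dosing was ip from day 1, and mortality was checked daily. Median day of death counts dying mice only. %ILS = 100×(treated − control median day of death)/control median. Tumor-free survivors were counted on day 60. Weight change is g/mouse at nadir.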

[3] = tested on: P388; assay: Compound was evaluated in vivo for antitumor activity after intraperitoneal administration against P388 (1313) for tumor free survivors at an optimal dose of 0.2 mg/kg/injection; format: functional, Mus musculus
[4] = Compound was evaluated in vivo for antitumor activity against Lewis Lung cercinoma after injecting the compound intravenously for median tumor burden; format: functional, Mus musculus
Procedure, shortened: (§2)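 Lewis lung carcinoma: 10^6 cells implanted im into C57Bl/6-derived hosts. Drug given iv on days 5, 9 and 13, 10 mice per group. Median tumor burden and weight nadir recorded. Survivors were killed on day 19, and their lungs were fixed in Fekete solution so that macroscopic metastases could be counted.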

[5] = tested on: P388; assay: Compound was evaluated in vivo for antitumor activity after intraperitoneal administration against P388 (1313) for mortality range at an optimal dose of 0.5 mg/kg/injection; format: functional, Mus musculus
[6] = tested on: P388; assay: Compound was evaluated in vivo for antitumor activity after intraperitoneal administration against P388 (1313) for tumor free survivors at an optimal dose of 0.25 mg/kg/injection; format: functional, Mus musculus
[7] = tested on: L1210; assay: Compound was evaluated in vivo for antitumor activity after intraperitoneal administration against L1210(935)for change in body weight at an optimal dose of 1 mg/kg/injection at 1 day schedule.; format: functional, Mus musculus; procedure, shortened: as §1
[8] = tested on: L1210; assay: Compound was evaluated in vivo for antitumor activity after intraperitoneal administration against L1210(935) for tumor free survivors at an optimal dose of 0.25 mg/kg/injection at 1,4,7,11 day schedule.; format: functional, Mus musculus; procedure, shortened: as §1
[9] = tested on: L1210; assay: Compound was evaluated in vivo for antitumor activity after intraperitoneal administration against L1210(935)for % increase in life span at an optimal dose of 0.2 mg/kg/injection at 1-4 day schedule.; format: functional; conditions: Mus musculus, L1210, ip; procedure, shortened: as §1
[10] = tested on: P388; assay: Compound was evaluated in vivo for antitumor activity after intraperitoneal administration against P388/L-PAM(14) for change in body weight at an optimal dose of 0.25 mg/kg/injection at 1,4,7,11 day schedule.; format: functional, Mus musculus
[11] = tested on: B16; assay: Compound was evaluated in vivo for antitumor activity against […] B16 melanoma 2 after injecting the compound intravenously for optimal dose; format: functional, Mus musculus
[12] = tested on: L1210; assay: Compound was evaluated in vivo for antitumor activity after intraperitoneal administration against L1210(935) for mortality range at an optimal dose of 0.5 mg/kg/injection at 1 day schedule.; format: functional, Mus musculus; procedure, shortened: as §1
[13] = tested on: P388; assay: Compound was evaluated in vivo for antitumor activity after intraperitoneal administration against P388/L-PAM(14) for mortality range at an optimal dose of 1 mg/kg/injection; format: functional, Mus musculus
[14] = tested on: P388; assay: Compound was evaluated in vivo for antitumor activity after intraperitoneal administration against P388 (1313) for total dose at an optimal dose of 0.2 mg/kg/injection; format: functional, Mus musculus
[15] = Compound was evaluated in vivo for antitumor activity against Lewis Lung cercinoma after injecting the compound intravenously for toxicity related death.; format: functional, Mus musculus; procedure, shortened: as §2
[16] = tested on: P388; assay: Compound was evaluated in vivo for antitumor activity after intraperitoneal administration against P388/L-PAM(14) for change in body weight at an optimal dose of 1 mg/kg/injection; format: functional, Mus musculus
[17] = tested on: P388; assay: Compound was evaluated in vivo for antitumor activity after intraperitoneal administration against P388/L-PAM(14) for median day of death at an optimal dose of 0.1 mg/kg/injection at 1,2,3,4 day schedule.; format: functional, Mus musculus
[18] = tested on: L1210; assay: Compound was evaluated in vivo for antitumor activity after intraperitoneal administration against L1210(935)for % increase in life span at an optimal dose of 0.5 mg/kg/injection at 1,4,7,11day schedule.; format: functional; conditions: Mus musculus, L1210, ip; procedure, shortened: as §1
[19] = tested on: P388; assay: Compound was evaluated in vivo for antitumor activity after intraperitoneal administration against P388 (1303) for median day of death at an optimal dose of 0.75 mg/kg/injection; format: functional, Mus musculus
[20] = tested on: P388; assay: Compound was evaluated in vivo for antitumor activity after intraperitoneal administration against P388/L-PAM(14) for tumor free survivors at an optimal dose of 0.125 mg/kg/injection at 1,4,7,11 day schedule.; format: functional, Mus musculus
[21] = tested on: P388; assay: Compound was evaluated in vivo for antitumor activity after intraperitoneal administration against P388/L-PAM(12) for mortality range at an optimal dose of 0.75 mg/kg/injection; format: functional, Mus musculus
[22] = tested on: L1210; assay: Compound was evaluated in vivo for antitumor activity after intraperitoneal administration against L1210(935) for tumor free survivors at an optimal dose of 0.5 mg/kg/injection at 1 day schedule.; format: functional, Mus musculus; procedure, shortened: as §1
[23] = tested on: L1210; assay: Compound was evaluated in vivo for antitumor activity after intraperitoneal administration against L1210(935) for mortality range at an optimal dose of 0.5 mg/kg/injection at 1,4,7,11day schedule.; format: functional, Mus musculus; procedure, shortened: as §1
[24] = Compound was evaluated in vivo for antitumor activity against Glasgow osteogenic sarcoma after injecting the compound intravenously for percent T/C (value in parentheses indicates the day of evaluation); format: functional, Mus musculus
[25] = tested on: P388; assay: Compound was evaluated in vivo for antitumor activity after intraperitoneal administration against P388/L-PAM(12) for total dose at an optimal dose of 0.75 mg/kg/injection; format: functional, Mus musculus
[26] = tested on: P388; assay: Compound was evaluated in vivo for antitumor activity after intraperitoneal administration against P388 (1313) for % increase in life span at an optimal dose of 0.4 mg/kg/injection; format: functional; conditions: Mus musculus, P388, ip
[27] = tested on: L1210; assay: Compound was evaluated in vivo for antitumor activity after intraperitoneal administration against L1210(935) for mortality range at an optimal dose of 1 mg/kg/injection at 1 day schedule.; format: functional, Mus musculus; procedure, shortened: as §1
[28] = tested on: P388; assay: Compound was evaluated in vivo for antitumor activity after intraperitoneal administration against P388 (1313) for tumor free survivors at an optimal dose of 0.5 mg/kg/injection on day 60; format: functional, Mus musculus
[29] = tested on: P388; assay: Compound was evaluated in vivo for antitumor activity after intraperitoneal administration against P388/L-PAM(14) for change in body weight at an optimal dose of 0.1 mg/kg/injection at 1,2,3,4 day schedule.; format: functional, Mus musculus
[30] = tested on: P388; assay: Compound was evaluated in vivo for antitumor activity after intraperitoneal administration against P388/L-PAM(14) for mortality range at an optimal dose of 0.125 mg/kg/injection at 1,4,7,11 day schedule.; format: functional, Mus musculus
[31] = tested on: M5076; assay: Compound was evaluated in vivo for antitumor activity against M5076 after injecting the compound intravenously for total dose.; format: functional, Mus musculus
[32] = tested on: P388; assay: Compound was evaluated in vivo for antitumor activity after intraperitoneal administration against P388 (1313) for median day of death at an optimal dose of 0.4 mg/kg/injection; format: functional, Mus musculus
[33] = tested on: L1210; assay: Compound was evaluated in vivo for antitumor activity after intraperitoneal administration against L1210(935) for median day of death at an optimal dose of 0.125 mg/kg/injection at 1,4,7,11day schedule.; format: functional, Mus musculus; procedure, shortened: as §1

CN(C)CCCNc1ncnc2c1C(=O)C(N1CC1)=C(N1CC1)C2=O
Optimal dose [1]: 0.25 mg/kg
Total dose [2]: 2 mg/kg
Survivors [3]: 0
Tumor burden [4]: 7717 mg and 7748 mg
Mortality [5]: 30 days
Survivors [6]: 0
Change in body weight [7]: 0.6 g mouse-1
Survivors [8]: 0
ILS at 0.2 mg/kg [9]: 27%
Change in body weight [10]: 0.9 g mouse-1
Optimal dose [11]: 0.2 mg/kg
Mortality [12]: 16 days
Mortality [13]: 26 days
Optimal dose [14]: 0.8 mg/kg
Toxicity [15]: 0
Change in body weight [16]: -1.2 g mouse-1
Median day of death [17]: 14
ILS at 0.5 mg/kg [18]: 27%
Median day of death [19]: 18.5
Survivors [20]: 0
Mortality [21]: 19
Survivors [22]: 0
Mortality [23]: 18 days
T/C [24]: 0%
Optimal dose [25]: 0.75 mg/kg
ILS at 0.4 mg/kg [26]: 91%
Mortality [27]: 16 days
Survivors [28]: 0
Change in body weight [29]: 0.5 g mouse-1
Mortality [30]: 27 days
Total dose [31]: 4 mg/kg
Median day of death [32]: 23
Median day of death [33]: 13

From ChEMBL document CHEMBL1125740, “Heterocyclic quinones. 17. A new in vivo active antineoplastic drug: 6,7-bis(1-aziridinyl)-4-[[3-(N,N-dimethylamino)propyl]amino]-5,8- quinazolinedione” (J Med Chem, 1991)
